# Assay outcomes deposited in PubChem BioAssay by several laboratories.
# In the library only some 1.3% were active in any assay of this set; here they are far more common.
# CHT inh – inhibitors of human choline transporter CHT; High affinity choline transporter 1 (Homo sapiens), Q9GZV3; CHT-expressing cells, membrane potential dye, choline response; active compounds read low; B-score at 10 µM; 310,000 compounds, 0.86% hits; AID 488975, 2010;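 active = B-score over 3 SD under the library average, and starting fluorescence ratio not unusually high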;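 also: choline stimulus applied at its EC90 after an EC20 pre-addition; B-score computed on integrated fluorescence ratio after choline addition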
# Target sequence (Q9GZV3 whole entry, looked up): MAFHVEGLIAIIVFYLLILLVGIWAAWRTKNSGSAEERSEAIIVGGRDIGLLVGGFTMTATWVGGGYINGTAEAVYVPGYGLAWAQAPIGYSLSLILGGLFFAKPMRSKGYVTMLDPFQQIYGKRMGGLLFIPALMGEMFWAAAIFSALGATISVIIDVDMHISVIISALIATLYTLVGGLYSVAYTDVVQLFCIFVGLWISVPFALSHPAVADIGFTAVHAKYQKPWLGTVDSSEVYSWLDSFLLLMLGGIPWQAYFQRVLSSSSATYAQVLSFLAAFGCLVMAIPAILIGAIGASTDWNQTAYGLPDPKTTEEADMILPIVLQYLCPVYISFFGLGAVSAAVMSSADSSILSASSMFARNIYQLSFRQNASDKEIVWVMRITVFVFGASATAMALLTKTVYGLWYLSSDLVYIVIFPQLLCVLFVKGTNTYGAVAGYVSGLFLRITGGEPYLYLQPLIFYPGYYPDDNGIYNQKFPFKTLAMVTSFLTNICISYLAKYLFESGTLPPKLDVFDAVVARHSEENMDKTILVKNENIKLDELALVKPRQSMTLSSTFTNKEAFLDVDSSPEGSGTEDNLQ
# proCasp3 act – activators of human procaspase-3 D3A mutant, primary screen, biochemical, absorbance, PC-3 D3A mutant, single concentration; Caspase-3 (Homo sapiens), P42574; recombinant procaspase-3 D3A, Ac-DEVD-pNA absorbance 405 nm; activation, % at 8.5 µM; 330,000 compounds, 0.11% hits;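 active = activation above the mean of all tested compounds plus 3 SD, cut at about 21% in these data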;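 also: 0% = DMSO alone and 100% = DMSO wells spiked with extra 5 µM PC-3 D3A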
#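 Evaluation: percent activation relative to control range; Material: Procaspase-3 D3A mutant, all three cleavage aspartates alanine; Compound: single dose, 8.5 µM nominal compound, 0.8% DMSO; Replication: one well per compound; Signal: absorbance at 405 nm, 0 and 120 min; Schedule: 1 h preincubation plus 2 h reaction at 25 °C.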
# procasp7 counter – procaspase-7 activators, primary screen, counter-screen for procaspase-3 activator project, biochemical, absorbance, HTS, human; Caspase-7 (Homo sapiens), P55210; recombinant procaspase-7, Ac-DEVD-pNA absorbance 405 nm; D23A/D198A/D206A triple mutant, cannot self-cleave; scale: DMSO 0, 5 µM enzyme 100; activation, % at 8.5 µM; 330,000 compounds, 0.093% hits; AID 463210, 2010;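 active = percent activation above the screen-wide mean plus 3 SD, cut at about 25% in these data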
#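 Replicates: singlicate. Assay system: Procaspase-7 triple mutant (PC-7 D3A). Signal: 405 nm absorbance of p-nitroaniline. Times: 1 h preincubation, 2 h reaction. Buffer or medium: Zinc-free HEPES pH 7.4 with 300 mM NaCl, 0.01% Triton X-100. Also added: DEVD-pNA substrate. Benchmarks: DMSO wells as 0%, DMSO with 5 µM added PC-7 as 100%.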
# CHT allo act – CHT positive allosteric modulators, primary screen, cell-based, membrane potential dye, choline EC20; AID 488977, 2010; 310,000 compounds, 0.49% hits; High affinity choline transporter 1 (Homo sapiens), Q9GZV3; CHT-expressing cells; active compounds read high; LV-AA mutant CHT in HEK293 cells; B-score at 10 µM;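 active = initial fluorescence not abnormally high and integrated response B-score, plate-corrected, over 3 SD above library mean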
# CHT inh conf – CHT inhibitors, confirmation, cell-based, membrane potential dye, duplicate. shares compounds with CHT inh. CHT-expressing cells, choline membrane potential dye; LV-to-AA substituted CHT, HEK293 cells. CHT activity remaining % of control (active compounds read low), % at 10 µM. 2,400 compounds, 70% hits. AID 493221, 2011;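 active = choline transporter activity left, mean of duplicates at 10 µM, below buffer-only control mean minus 3 SD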;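 also: depolarization triggered by choline at its EC90 following an EC20 pre-addition; 0% = hemicholinium-3 full block and 100% = buffer-only control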
# HEK293 CHT ctr – membrane potential effects in parental HEK293, counter-screen for CHT inhibitor project, cell-based, membrane potential dye | shares compounds with CHT inh | choline response; active = decrease or increase beyond buffer ±3SD | membrane potential ratio readout (active if shifted either direction beyond buffer ±3SD; no single direction) at 10 µM | 2,400 compounds, 4% hits | AID 493222, 2011;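 also: parental cells lack the transporter so any hit is non-specific; ratio is peak minus trough fluorescence over baseline after EC90 choline challenge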
# An asterisk follows results filed as active; i = inactive; · = no result given.
SMILES,CHT inh,proCasp3 act,procasp7 counter,CHT allo act,CHT inh conf,HEK293 CHT ctr
COc1cccc(OC)c1C(=O)NC(=O)Oc1c(F)cccc1F,i,-3.7,-7.8,i,·,·
O=C(Nc1ccc(S(=O)(=O)Nc2cnc3ccccc3n2)cc1)c1cc(F)c(F)cc1Cl,-6.57*,1.5,0.7,i,27.0%*,i
COc1cc(C2C(C#N)=C(N)N(c3ccc(F)cc3)C3=C2S(=O)(=O)CC3)ccc1O (stereo unspecified),i,-9.3,-11.1,i,·,·
Cc1cccc(N(CC(=O)NC(C)C)C(=O)CCC(=O)Nc2nccs2)c1,i,-3.2,5.5,i,·,·
O=C(C(Cl)c1ccccc1)N1CCOCC1 (stereo unspecified),i,-4.3,-7.8,i,·,·
CCCn1nc([N+](=O)[O-])c(C(C#N)c2nc3ccccc3s2)c(Cl)c1=O (stereo unspecified),-14.1*,-16.2,-16.2,i,17.2%*,i
O=C1NC(=O)/C(=C\c2ccc(Br)o2)S1,-5.69*,-9.1,-17.1,i,i,i
Cc1n[nH]c(C)c1S(=O)(=O)N1CCCC(C(=O)N2CCN(c3ccc(Cl)cc3)CC2)C1 (stereo unspecified),-5.22*,9.2,6.4,i,i,i
COc1ccc(CN(C(=O)c2nsc(Cl)c2Cl)C(C(=O)NC2CCCCC2)c2ccc(OC)cc2)cc1 (stereo unspecified),i,10.6,-2.1,i,·,·
CC[C@]1(C(=O)OC)[C@H]2C(=O)N(C)C(=O)[C@H]2[C@H]2CN=C(SCc3ccc(C#N)cc3)N21,·,10.2,-1.1,·,·,·
CCOc1ccc(CN2CCN(S(=O)(=O)c3ccc(NC(C)=O)cc3)CC2)cc1,i,4.8,8.7,i,·,·
Cc1ccc(NC(=O)COc2ccccc2C(N)=O)cc1S(=O)(=O)N1CCCCCC1,·,6.4,2.3,·,·,·
COc1ccc(CCNC(=O)CN2C(=O)COc3ccc(S(=O)(=O)N4CCOCC4)cc32)cc1OC,i,-4.9,1.6,i,·,·
Cc1cc(C)nc(N2CCC(C(=O)NCc3cccs3)CC2)n1,-8.3*,-4.8,1.3,i,i,i
CC(=O)c1cnc(Nc2nc(C)c3ccc(C)cc3n2)nc1C,i,6.7,7.9,i,·,·
CCCCn1c(Oc2ccc(C(=O)OC)cc2)nc2c1c(=O)n(C)c(=O)n2C,-6.82*,7.0,-2.5,i,i,i
NC(=O)CC(NC(=O)c1ccccc1)c1ccc(N2CCc3ccccc3C2)c([N+](=O)[O-])c1 (stereo unspecified),-9.49*,-3.3,-19.4,i,17.9%*,i
COc1ccc(-n2c(C)cc(C(=O)CSc3nnc(-c4ccoc4C)n3C)c2C)cc1,-5.07*,-4.1,-13.2,i,65.8%*,i
COC(=O)c1nc(Cl)c(Cl)c(N)c1Cl,i,-7.6,6.4,i,·,·
CCCC(=O)OCC(=O)Nc1ccc2c(c1)OCO2,i,6.5,3.2,i,·,·
Cc1cc(SCC(=O)Nc2cccc(S(=O)(=O)NC3=NCCCCC3)c2)c(C)cc1Br,-4.96*,-2.4,-5.8,i,i,i
COc1ccc(/C=C2/SC(=S)N(NS(=O)(=O)c3ccccc3)C2=O)cc1,-4.95*,-6.3,-9.8,i,45.3%*,i
CC(=O)c1sc(NC(=O)CCCOc2ccc(Cl)cc2)nc1C,i,2.8,-1.2,i,·,·
Cc1ccc(NC(=S)Nc2cccc3cnccc23)cc1,i,-7.1,-10.6,i,·,·
CCc1ccc(-n2c(SCc3c(C)noc3C)nnc2-c2ccncc2)cc1,-5.09*,-8.5,5.9,i,i,i
SMILES,CHT inh,proCasp3 act,procasp7 counter,CHT allo act,CHT inh conf,HEK293 CHT ctr
CC12CC(O)C3c4ccc(O)cc4CCC3C1CCC2=O (stereo unspecified),i,0.5,10.6,i,·,·
CC(NC(=O)Cc1ccc(S(=O)(=O)N2CCOCC2)s1)c1ccc(Cl)c(Cl)c1 (stereo unspecified),-7.08*,1.3,-1.2,i,57.0%*,i
CC(=O)Nc1ccc(NC(=O)CSc2ncnc3sc(C)c(C)c23)cc1,i,2.6,1.4,i,·,·
COc1ccccc1N(CC(O)CN1CCC(C)CC1)S(=O)(=O)c1ccccc1 (stereo unspecified),i,7.5,1.6,i,·,·
COc1cc(O)c(C(CC(=O)N2CCCC(C)C2)c2ccc(N(C)C)cc2)c(OC)c1 (stereo unspecified),i,-7.3,-1.7,i,·,·
Cc1cc(SCc2cc(=O)n3ccsc3n2)nc2ccccc12,-12.8*,3.4,0.3,i,-1.4%*,i
CCCCn1c(NC(C)CC)nc2c1c(=O)[nH]c(=O)n2C (stereo unspecified),-5.47*,6.2,9.5,i,37.4%*,-8.9*
C[C@H]1COC(=O)[C@H](CC(=O)OC(C)(C)C)C/C=C\C[C@@H](CC(=O)N[C@@H](CO)Cc2ccccc2)C(=O)N1,·,-6.3,4.5,·,·,·
Cn1cc(C(=O)N2CCc3ccccc3C2)c(=O)c2cc(S(=O)(=O)N3CCOCC3)ccc21,-6.05*,-4.3,13.0,i,i,i
CCOCCCn1c(SCC(=O)Nc2cccc(S(=O)(=O)NC3=NCCCCC3)c2)nc2ccccc2c1=O,-6.39*,4.1,9.4,i,i,i
COc1cc(O)c(C(CC(=O)N2CCN(c3ccccc3)CC2)c2ccc(N(C)C)cc2)c(OC)c1 (stereo unspecified),-10.5*,3.7,12.7,i,i,i
COc1ccc(NS(=O)(=O)c2ccc(NC(=O)c3ccccc3Br)cc2)nn1,-8.49*,1.6,9.0,i,19.3%*,i
CCCCn1c(=O)[nH]c(=O)c2c1nc(Cn1ncc(Cl)c(Cl)c1=O)n2CCC,-6.14*,7.0,0.4,i,52.7%*,i
CCCCNC(=O)c1cn(CC)c2ccc(S(=O)(=O)N3CCCCCC3)cc2c1=O,i,-0.1,1.4,i,·,·
Cc1[nH]n(-c2ccccc2)c(=O)c1/C=N/NC(=O)c1cccc(F)c1,i,-25.1,-22.5,i,·,·
COc1ccc(C(=O)NCCC2=CCCCC2)cc1OC1CCN(C(C)C)CC1,-11.1*,10.4,1.0,i,5.1%*,i
CCCc1cc2c(=O)c(-c3cscn3)c(C(=O)OCC)oc2cc1O,-5.79*,-1.4,-2.0,i,27.9%*,i
CC1CSC(N(C(=O)c2ccc(S(C)(=O)=O)cc2)c2ccc(Cl)cc2)=N1 (stereo unspecified),i,-6.8,1.1,i,·,·
Cc1ncc(CO)c(/C=N/NC(=O)c2ccc(O)cc2)c1O,i,-5.0,-7.9,i,·,·
